Results from ChEMBL document CHEMBL1148376, “Synthesis, monoamine transporter binding properties, and behavioral pharmacology of a series of 3beta-(substituted phenyl)-2beta-(3'-substituted isoxazol-5-yl)tropanes” (J Med Chem, 2004).

How the values were obtained:
Mus musculus [1] = assay: Percent change from vehicle in locomotor activity in mice at 0.3 mg/kg (ip) in 3 h; assay type: functional
Mus musculus [2] = assay: Percent change from vehicle in locomotor activity in mice at 0.3 mg/kg (ip) in 2 h; assay type: functional
Rattus norvegicus [3] = assay: Drug discrimination effect of compound in rats, expressed as percent of rats choosing the cocaine lever at dose 3 mg/kg (ip); assay type: functional
Mus musculus [4] = species: Mus musculus; assay: Effective dose for locomotor activity in mice in the peak hour.; assay type: functional
Mus musculus [5] = assay: Percent change in locomotor activity in mice at 1 mg/kg i.p. in 2 h.; assay type: functional; settings: route intraperitoneal
Outline: (§1)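 Mice habituated 1/2 h to photocell activity chambers, then injected ip with compound homogenized in 0.5% methyl cellulose (10 mL/kg); vehicle controls; N = 5 or 6 per dose. Photobeam interruptions recorded in 10-min bins for 4 h, grouped into 1-h bins; one-way ANOVA with Newman-Keuls post hoc test (p < 0.05).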

Mus musculus [6] = assay: Percent change in locomotor activity in mice at 1 mg/kg i.p. in 1 h.; assay type: functional; settings: route intraperitoneal
Mus musculus [7] = assay: Percent change locomotor activity in mice at 1 mg/kg i.p. in 3 h.; assay type: functional; settings: route intraperitoneal; outline: as §1
Mus musculus [8] = species: Mus musculus; assay: Hour 1 ratio to cocaine was determined for locomotor activity in mice; assay type: functional
Mus musculus [9] = assay: Percent change in locomotor activity in mice at 1 mg/kg i.p. in 4 h.; assay type: functional; settings: route intraperitoneal; outline: as §1
Mus musculus [10] = assay: Percent change in locomotor activity in mice at 3 mg/kg i.p. in 3 h.; assay type: functional; settings: route intraperitoneal; outline: as §1
Mus musculus [11] = assay: Percent change in locomotor activity in mice at 3 mg/kg i.p. in 2 h.; assay type: functional; settings: route intraperitoneal; outline: as §1
[12] = molecular target: T1, Norepinephrine transporter (Rattus norvegicus, UniProt Q9WTR4); assay: Binding affinity towards norepinephrine transporter was determined using [3H]nisoxetine radioligand.
Outline: (§2)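 Competition binding at the NET with 0.5 nM [3H]nisoxetine (final concentration). Other procedures follow earlier published methods.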

[13] = molecular target: T2, Sodium-dependent serotonin transporter (Rattus norvegicus, UniProt P31652); assay: Inhibitory concentration required to inhibit serotonin transporter 5-HTT was determined by using [3H]paroxetine radioligand
Outline: (§3)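 Competition binding at the 5-HTT with 0.2 nM [3H]paroxetine (final concentration). Other procedures follow earlier published methods.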

[14] = molecular target: T2, Sodium-dependent serotonin transporter; assay: Binding affinity towards serotonin transporter 5-HTT was determined using [3H]paroxetine radioligand.; outline: as §3
Mus musculus [15] = assay: Percent change in locomotor activity in mice at 3 mg/kg i.p. in 4 h.; assay type: functional; settings: route intraperitoneal; outline: as §1
[16] = molecular target: Sodium-dependent dopamine transporter (Rattus norvegicus, UniProt P23977); assay: Inhibitory concentration required to inhibit dopamine transporter DAT was determined by using [3H]WIN-35428 radioligand
Outline: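 Competition binding at the DAT with 0.5 nM [3H]WIN35,428 (final concentration). Other procedures follow earlier published methods.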

Mus musculus [17] = assay: Percent change in locomotor activity in mice at 3 mg/kg i.p. in 1 h.; assay type: functional; settings: route intraperitoneal; outline: as §1
Rattus norvegicus [18] = assay: Drug discrimination effect of compound in rats, expressed as percent of rats choosing the cocaine lever at dose 1.7 mg/kg (ip); assay type: functional
Mus musculus [19] = assay: Percent change from vehicle in locomotor activity in mice at 0.3 mg/kg (ip) in 4 h; assay type: functional
Mus musculus [20] = assay: Percent change from vehicle in locomotor activity in mice at 0.3 mg/kg (ip) in 1 h; assay type: functional
Rattus norvegicus [21] = assay: Drug discrimination effect of compound in rats, expressed as percent of rats choosing the cocaine lever at dose 1 mg/kg (ip); assay type: functional
[22] = molecular target: T1, Norepinephrine transporter; assay: Inhibition of norepinephrine transporter (NET) determined using [3H]nisoxetine radioligand.; outline: as §2
Rattus norvegicus [23] = assay: Effective dose for drug discrimination effect in rat (ip); assay type: functional
Outline: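 Cocaine-trained rat drug discrimination, FR10, 10-min sessions. Compound in 0.5% methyl cellulose given ip 15 min before session, usually to 7-8 rats per dose. Doses were raised from ≤20% to ≥80% cocaine-lever choice, capped at 30 mg/kg, >50% loss of pressing, or side effects.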

Mus musculus [24] = assay: Percent change from vehicle in locomotor activity in mice at 10 mg/kg (ip) in 1 h; assay type: functional
Rattus norvegicus [25] = assay: Drug discrimination effect of compound in rats, expressed as percent of rats choosing the cocaine lever at dose 5.6 mg/kg (ip); assay type: functional
Mus musculus [26] = assay: Percent change from vehicle in locomotor activity in mice at 10 mg/kg (ip) in 3 h; assay type: functional
Mus musculus [27] = assay: Percent change from vehicle in locomotor activity in mice at 10 mg/kg (ip) in 2 h; assay type: functional
Rattus norvegicus [28] = assay: Drug discrimination effect of compound in rats, expressed as percent of rats choosing the cocaine lever at dose 10 mg/kg (ip); assay type: functional
Mus musculus [29] = assay: Percent change from vehicle in locomotor activity in mice at 10 mg/kg (ip) in 4 h; assay type: functional

T1 sequence (Q9WTR4 whole entry): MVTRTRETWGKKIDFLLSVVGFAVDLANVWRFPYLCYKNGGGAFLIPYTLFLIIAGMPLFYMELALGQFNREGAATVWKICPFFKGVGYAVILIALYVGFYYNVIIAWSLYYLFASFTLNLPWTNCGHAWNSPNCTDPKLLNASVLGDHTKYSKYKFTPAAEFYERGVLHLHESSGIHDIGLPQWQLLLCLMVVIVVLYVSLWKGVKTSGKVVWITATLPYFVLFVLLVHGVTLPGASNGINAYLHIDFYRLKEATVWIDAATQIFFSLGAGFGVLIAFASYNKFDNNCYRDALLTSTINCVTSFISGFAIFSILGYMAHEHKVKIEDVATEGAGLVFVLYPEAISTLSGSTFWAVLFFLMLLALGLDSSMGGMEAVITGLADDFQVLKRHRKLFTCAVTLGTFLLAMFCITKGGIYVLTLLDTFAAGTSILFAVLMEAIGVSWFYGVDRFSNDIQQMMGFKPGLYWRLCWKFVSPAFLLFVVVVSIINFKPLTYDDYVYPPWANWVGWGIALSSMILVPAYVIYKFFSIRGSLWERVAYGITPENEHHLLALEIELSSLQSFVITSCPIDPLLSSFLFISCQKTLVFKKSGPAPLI
T2 sequence (P31652 whole entry): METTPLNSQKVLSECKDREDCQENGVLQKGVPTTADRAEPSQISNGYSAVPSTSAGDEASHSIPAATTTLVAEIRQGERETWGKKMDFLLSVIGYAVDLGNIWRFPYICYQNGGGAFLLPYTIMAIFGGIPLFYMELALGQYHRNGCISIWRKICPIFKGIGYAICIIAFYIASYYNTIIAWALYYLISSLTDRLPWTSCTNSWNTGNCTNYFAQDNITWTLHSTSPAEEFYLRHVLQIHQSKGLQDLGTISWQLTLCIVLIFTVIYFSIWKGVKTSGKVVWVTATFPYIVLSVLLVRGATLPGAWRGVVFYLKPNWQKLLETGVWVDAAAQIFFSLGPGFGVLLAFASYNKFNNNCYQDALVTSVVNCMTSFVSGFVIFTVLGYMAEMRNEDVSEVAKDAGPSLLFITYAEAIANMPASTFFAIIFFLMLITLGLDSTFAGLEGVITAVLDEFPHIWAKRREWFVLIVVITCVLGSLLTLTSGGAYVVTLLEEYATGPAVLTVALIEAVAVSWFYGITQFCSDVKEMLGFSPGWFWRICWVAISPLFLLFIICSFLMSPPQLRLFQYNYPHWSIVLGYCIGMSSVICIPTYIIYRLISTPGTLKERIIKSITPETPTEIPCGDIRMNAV
Chain of Sodium-dependent dopamine transporter (P23977 whole entry): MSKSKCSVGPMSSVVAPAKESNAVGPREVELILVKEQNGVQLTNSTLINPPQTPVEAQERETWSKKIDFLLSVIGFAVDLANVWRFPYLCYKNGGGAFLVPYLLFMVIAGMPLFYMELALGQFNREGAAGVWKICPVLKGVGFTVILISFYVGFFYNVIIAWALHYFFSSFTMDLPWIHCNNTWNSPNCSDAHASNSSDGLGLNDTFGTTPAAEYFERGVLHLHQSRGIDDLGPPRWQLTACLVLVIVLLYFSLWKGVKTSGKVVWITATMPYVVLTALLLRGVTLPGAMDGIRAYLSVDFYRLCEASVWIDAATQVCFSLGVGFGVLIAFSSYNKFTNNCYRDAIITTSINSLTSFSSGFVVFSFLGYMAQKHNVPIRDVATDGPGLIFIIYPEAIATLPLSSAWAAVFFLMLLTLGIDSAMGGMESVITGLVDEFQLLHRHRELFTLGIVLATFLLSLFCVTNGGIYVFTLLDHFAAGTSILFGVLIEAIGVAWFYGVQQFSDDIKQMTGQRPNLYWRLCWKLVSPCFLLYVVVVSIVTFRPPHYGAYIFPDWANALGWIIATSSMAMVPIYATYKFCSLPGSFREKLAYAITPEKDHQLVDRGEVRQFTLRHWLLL

| SMILES | Drug discrimination effect (Rattus norvegicus [3]) [%] | ED50 (Mus musculus [4]) [mg/kg] | Change (Mus musculus [5]) [%] | Change (Mus musculus [6]) [%] | Change (Mus musculus [7]) [%] | Ratio (Mus musculus [8]) | Change (Mus musculus [9]) [%] | Change (Mus musculus [10]) [%] | Change (Mus musculus [11]) [%] | Ki [12] [µM] | IC50 [13] [µM] | Ki [14] [µM] | Change (Mus musculus [15]) [%] | IC50 [16] [µM] | Change (Mus musculus [17]) [%] | IC50 [22] [µM] | Change (Mus musculus [24]) [%] | Drug discrimination effect (Rattus norvegicus [25]) [%] | Change (Mus musculus [26]) [%] | Change (Mus musculus [27]) [%] | further results |
| --- | --- | --- | --- | --- | --- | --- | --- | --- | --- | --- | --- | --- | --- | --- | --- | --- | --- | --- | --- | --- | --- |
| CC(C)c1cc(C2C(c3ccc(Cl)cc3)CC3CCC2N3C)on1 (stereo not drawn) | 63 | 0.8 | 632 | 370 | 188 | 1.9 | -2 | 680 | 995 | 0.575 | 2.32 | 0.211 | 1745 | 0.00119 | 876 | 0.954 | – | – | – | – | Change (Mus musculus [1]): -21%; Change (Mus musculus [2]): 41%; Drug discrimination effect (Rattus norvegicus [18]): 25%; Change (Mus musculus [19]): -39%; Change (Mus musculus [20]): 34%; Drug discrimination effect (Rattus norvegicus [21]): 13% |
| CN1C2CC[C@@H]1C[C@H](c1ccc(Cl)cc1)C2c1cc(-c2ccccc2)no1 (stereo partly drawn) | 29 | 3.4 | 27 | 11 | 45 | 1.1 | 76 | 377 | 456 | 0.22 | 0.504 | 0.305 | 378 | – | 331 | 2.42 | 513 | 63 | 485 | 402 | ED50 (Rattus norvegicus [23]): 4.73 mg/kg; Drug discrimination effect (Rattus norvegicus [28]): 75%; Change (Mus musculus [29]): 924% |
| CN1C2CCC1C(c1cc(C(C)(C)C)no1)C(c1ccc(Cl)cc1)C2 (stereo not drawn) | 50 | 4 | 103 | 41 | 135 | 0.9 | 33 | 206 | 204 | 3.81 | 36.8 | 3.35 | -29 | 0.00731 | 112 | 6.32 | 388 | 88 | 1272 | 769 | ED50 (Rattus norvegicus [23]): 3.04 mg/kg; Drug discrimination effect (Rattus norvegicus [28]): 83%; Change (Mus musculus [29]): 229%; Drug discrimination effect (Rattus norvegicus [21]): 0% |
| COc1ccc(-c2cc(C3C(c4ccc(Cl)cc4)CC4CCC3N4C)on2)cc1 (stereo not drawn) | 0 | 3.7 | 51 | 0 | 101 | 1.2 | -21 | 662 | 481 | 0.454 | 5.88 | 0.535 | 335 | 0.00157 | 197 | 0.762 | 521 | 43 | 2830 | 1337 | Drug discrimination effect (Rattus norvegicus [28]): 50%; Change (Mus musculus [29]): 2120%; Drug discrimination effect (Rattus norvegicus [21]): 0% |
| CN1C2CCC1C(c1cc(-c3ccc(F)cc3)no1)C(c1ccc(Cl)cc1)C2 (stereo not drawn) | 13 | 2.8 | 38 | -26 | -77 | 1.6 | 37 | 479 | 463 | 0.553 | 7.26 | 0.66 | 392 | 0.00186 | 271 | 0.918 | 729 | 43 | 514 | 832 | Drug discrimination effect (Rattus norvegicus [28]): 63%; Change (Mus musculus [29]): 767% |
| CN1C2CCC1C(c1cc(-c3ccc(Cl)cc3)no1)C(c1ccc(Cl)cc1)C2 (stereo not drawn) | 13 | 3.6 | 19 | 15 | 74 | 0.4 | 39 | 298 | 237 | 3.79 | > 76 | – | 389 | 0.00642 | 59 | 5.29 | 166 | 0 | 838 | 612 | Drug discrimination effect (Rattus norvegicus [28]): 50%; Change (Mus musculus [29]): 1372%; Drug discrimination effect (Rattus norvegicus [21]): 0% |
| Cc1ccc(-c2cc(C3C(c4ccc(Cl)cc4)CC4CCC3N4C)on2)cc1 (stereo not drawn) | 14 | 3.9 | 44 | 8 | -49 | 0.7 | 170 | 265 | 153 | 1.03 | 5.74 | 0.522 | 119 | 0.00409 | 23 | 1.71 | 308 | 50 | 1024 | 1034 | ED50 (Rattus norvegicus [23]): 5.95 mg/kg; Drug discrimination effect (Rattus norvegicus [28]): 88%; Change (Mus musculus [29]): 493%; Drug discrimination effect (Rattus norvegicus [21]): 14% |
| CN1C2CCC1C(C(=O)Oc1ccccc1)C(c1ccc(Cl)cc1)C2 (stereo not drawn) | – | – | – | – | – | – | – | – | – | 0.213 | 2.96 | 1.78 | – | – | – | 2.34 | – | – | – | – | – |
| Cc1ccc(C2CC3CCC(C2c2cc(-c4ccccc4)no2)N3C)cc1 (stereo not drawn) | 0 | 2.5 | 139 | 48 | 89 | 1.2 | 154 | 283 | 369 | 0.239 | 5.11 | 0.465 | 329 | 0.00158 | 244 | 0.398 | 526 | 75 | 363 | 663 | ED50 (Rattus norvegicus [23]): 4.88 mg/kg; Drug discrimination effect (Rattus norvegicus [28]): 86%; Change (Mus musculus [29]): 141% |
| Cc1ccc(C2CC3CCC(C2c2cc(C(C)(C)C)no2)N3C)cc1 (stereo not drawn) | – | – | – | – | – | – | – | – | – | 1.82 | 295 | 26 | – | 0.026 | – | 3.33 | – | – | – | – | – |
| Cc1ccc(C2CC3CCC(C2c2cc(C(C)C)no2)N3C)cc1 (stereo not drawn) | 25 | 4.7 | 29 | -1 | -20 | 0.9 | 24 | 207 | 241 | 1.55 | 42.9 | 3.9 | 70 | 0.0045 | 329 | 2.52 | 637 | 67 | 765 | 532 | ED50 (Rattus norvegicus [23]): 4.63 mg/kg; Drug discrimination effect (Rattus norvegicus [28]): 86%; Change (Mus musculus [29]): 576% |
| Cc1ccc(C2CC3CCC(C2C(=O)OC(C)C)N3C)cc1 (stereo not drawn) | – | – | – | – | – | – | – | – | – | 0.554 | 1.93 | 1.16 | – | – | – | 6.09 | – | – | – | – | – |
